Source: paper PMC2638642 (Toxicological Sciences, 2008)

What was measured:
[1] = after iv administration in human; ref Palmer-Toy, 2000; Rybak, 2006; cited from earlier work
Toxicokinetic = type: in vivo, BALB/c mice
Summary of the method: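 Female BALB/c mice (12/group) got vancomycin iv or ip at 50, 200 or 400 mg/kg. Retro-orbital EDTA plasma came from three mice per time point, 0.083–24 h after doses 1 and 7. Plasma went through SPE with a tinidazole internal standard, eluted in acetonitrile:KH2PO4 pH 4, then gradient LC; calibration by 1/y-weighted regression of peak-area ratio. Noncompartmental analysis; F = (AUCip/AUCiv)×(Doseiv/Doseip).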

BALB/c mice [2] = experiment: Histopathology, 7-day toxicity study; type: in vivo
BALB/c mice [3] = experiment: Serum clinical chemistry, 7-day toxicity study; type: in vivo; details: for BUN change: 3 mice per group
Summary of the method: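 Groups of six female BALB/c mice were dosed iv or ip with the test compound at 50, 200 or 400 mg/kg once daily for 7 days; controls got 0.9% saline by the same route. Retro-orbital blood was taken from three randomly selected mice per group on day 3 (before the third dose) and day 8 (before sacrifice). Serum BUN, ALP and GGT were measured by an outside veterinary laboratory.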

[4] = high-dose treatment, day 8, serum

**Q.** With `CN[C@H](CC(C)C)C(=O)N[C@H]1C(=O)N[C@@H](CC(N)=O)C(=O)N[C@H]2C(=O)N[C@H]3C(=O)N[C@H](C(=O)N[C@H](C(=O)O)c4cc(O)cc(O)c4-c4cc3ccc4O)[C@H](O)c3ccc(c(Cl)c3)Oc3cc2cc(c3O[C@@H]2O[C@H](CO)[C@@H](O)[C@H](O)[C@H]2O[C@H]2C[C@](C)(N)[C@H](O)[C@H](C)O2)Oc2ccc(cc2Cl)[C@H]1O` [vancomycin] as the compound, how does the “Cmax in human (also therapeutic range)” value [1] read?
**A.** 20000 to 50000 ng/mL

**Q.** What about the “AUC^0→∞ after iv relative to ip administration (iv higher)” value (Toxicokinetic; BALB/c mice, 200 mg/kg) of the same compound?
**A.** 1.7 fold

**Q.** What about the “difference in Cmax value between iv and ip administration (iv higher)” value (Toxicokinetic; BALB/c mice, 200 mg/kg, after seven doses) of the same compound?
**A.** 3.4 fold

**Q.** What about the “clinical condition of animals in TK study” value (Toxicokinetic; iv high-dose group (400 mg/kg), some animals) of the same compound?
**A.** moribund or dead

**Q.** What about the “primary histopathological finding in kidneys” value (BALB/c mice [2]; 400 mg/kg/day either iv or ip x7, day 8, H&E) of the same compound?
**A.** proximal tubular necrosis

**Q.** What about the “inflammatory cell infiltration into the affected renal tissue” value (BALB/c mice [2]; 400 mg/kg/day iv or ip x7, day 8, H&E) of the same compound?
**A.** minimal

**Q.** And the “signs of toxicity in clinical chemistry and histopathology assessments” value (BALB/c mice [2]; iv-200 (200 mg/kg/day iv x7))?
**A.** did not exhibit signs of toxicity

**Q.** What about the “CRE (serum creatinine) levels” value (BALB/c mice [3]; 50, 200, 400 mg/kg/day iv or ip x7) of the same compound?
**A.** not significantly affected

**Q.** What about the BUN change (BALB/c mice [3]; high-dose (400 mg/kg/day x7) ip, day 8, serum) of the same compound?
**A.** trend toward increased BUN values

**Q.** What about the BUN change (BALB/c mice [3]; high-dose (400 mg/kg/day x7) iv, day 8, serum) of the same compound?
**A.** statistically significant increase

**Q.** What about the “alkaline phosphatase (ALP)” value (BALB/c mice [3]; [4]) of the same compound?
**A.** affected

**Q.** And the “gamma-glutamyl transferase (GGT)” value (BALB/c mice [3]; [4])?
**A.** affected
